TRPML3 ag: human TRPML3 channel agonists, primary screen, cell-based, HEK293 TRPML3-YFP, Fluo-8 calcium fluorescence, 3 µM; 100% = the carbachol control signal; Mucolipin-3 (Homo sapiens), Q8TDD5; activation, % at 3 µM; 220,000 tested, 0.29% active;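 active = activation above its plate's cutoff, the mean activation of the plate's test wells plus 3 SD, cut at about 12% in these data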
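Test system: HEK293 cells stably carrying human TRPML3-YFP; Doses: single dose, 3 µM final nominal compound, 0.3% DMSO final; Schedule: dye loading 1 h 37 °C then 30 min ambient, 125 s read; Technique: Fluo-8 calcium fluorescence; Benchmarks: high control carbachol 87 µM, low control DMSO.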
LANA-H2A inh: blockers of LANA interaction with H2A/H2B – biochemical, FP readout, HTS, primary screen. cell-free LANA-H2A/H2B peptide, fluorescence polarization. inhibition, % (no concentration beside the values). 320,000 tested, 0.6% active. Protein LANA1 (Human herpesvirus 8 type P (isolate GK18)), Q9QR71; in the data active = inhibition mostly above about 10%, no sharp cut-off; inactive = mostly below about 6.7%
TAAR1 ag: human TAAR1 agonists, primary screen, Fluo-8 calcium fluorescence, CHO RD-HGA16 cells; Trace amine-associated receptor 1 (Homo sapiens), Q96RJ0; vehicle wells 0%, saturating PEA agonist 100%; activation, % at 3 µM; 360,000 tested, 0.99% active; AID 624467, 2012;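 active = activation above the mean activation of all test compounds in the run plus 3 SD, cut at about 38% in these data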
Target sequence (Q96RJ0 whole entry, looked up): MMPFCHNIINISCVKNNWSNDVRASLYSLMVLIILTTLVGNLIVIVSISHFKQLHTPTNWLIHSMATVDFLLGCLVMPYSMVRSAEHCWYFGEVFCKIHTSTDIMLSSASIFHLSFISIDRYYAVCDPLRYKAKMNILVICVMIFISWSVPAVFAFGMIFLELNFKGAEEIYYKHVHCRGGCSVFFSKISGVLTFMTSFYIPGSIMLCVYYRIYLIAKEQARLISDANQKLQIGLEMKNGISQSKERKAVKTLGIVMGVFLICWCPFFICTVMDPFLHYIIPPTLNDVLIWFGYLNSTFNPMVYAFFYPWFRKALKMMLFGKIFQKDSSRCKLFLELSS
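Signal – calcium-sensitive Fluo-8 signal, excitation 470-495, emission 515-575 nm · System – RD-HGA16 (CHO) cells co-expressing Gα16 and hTAAR1 · Incubation – 17-24 h seeding, 75 min 37 °C dye, 30 min RT · Compound dosing – 3 µM single concentration · Repeats – no replicates (n 1)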
TRPN1 ag: zebrafish TRPN1 channel agonists, primary screen, cell-based, HEK293, calcium fluorescence; activation, % at 3 µM; 220,000 tested, 0.18% active; HEK293 zebrafish TRPN1-YFP, Fluo-8 calcium fluorescence; 100% = response to 87 µM carbachol; transient receptor potential cation channel N1 (TRPN1/NompC), Danio rerio; AID 1424, 2008;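 active = activation above its plate's cutoff, the mean activation of test wells on that plate plus 3 SD, cut at about 19% in these data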
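Material: zebrafish TRPN1-YFP in HEK293 cells. Doses: one dose of 3 µM, 0.3% DMSO. Incubation: dye 1 h 37 °C plus 30 min RT. Measured by: intracellular calcium fluorescence with Fluo-8.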
TAAR1 antagonist: human TAAR1 antagonists, primary screen, Fluo-8 calcium fluorescence, CHO RD-HGA16 cells; Trace amine-associated receptor 1 (Homo sapiens), Q96RJ0; antagonist; inhibition, % at 3 µM; 360,000 tested, 1.5% active;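 active = inhibition above a per-plate cutoff, the mean inhibition of test compounds on that plate plus 3 SD, cut at about 49% in these data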
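Test system – hTAAR1-expressing CHO RD-HGA16 cells, Gα16-coupled · Also added – β-PEA at EC80 concentration, post-compound challenge · Compound – 3 µM, single point · Incubation – dye loading 75 min at 37 °C, then 30 min room temperature · Measured by – Fluo-8 intracellular calcium dye fluorescence, real-time kinetic reads · Benchmarks – vehicle and agonist controls · Replicates – singlicate, one well per test compound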
GPR7 antagonist: GPR7 receptor antagonists, primary screen, cell-based, fluorescence, single concentration; Neuropeptides B/W receptor type 1 (Homo sapiens), P48145; GPR7-expressing cells, fluorescence antagonist assay; inhibition, % at 4.4 µM; 290,000 tested, 1.1% active; in the data active = inhibition above about 16%, passing the limit was not always enough;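 also: cells stimulated with the agonist NPW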
nonsel antag count: nonselective antagonists in TAAR1 counter-screen cells, counter-screen for hTAAR1 antagonist project, cell-based, fluorescence, calcium; shares compounds with TAAR1 antagonist; counterscreen cell line, antagonist mode; inhibition, % at 3 µM; 2,400 tested, 77% active; AID 651780, 2012; in the data active = inhibition above about 22%;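 also: CHO-Ga16 host cells stimulated with ATP at an EC80 level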
TAAR1 antag conf: human TAAR1 antagonists, retest of hits, confirmation, cell-based, fluorescence. AID 651785, 2012. shares compounds with TAAR1 antagonist. TAAR1-expressing cells, fluorescence antagonist read-out. inhibition, % at 3 µM. 2,400 tested, 40% active; in the data active = inhibition above about 49%;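 also: CHO-Ga16 host cells challenged with agonist PEA near its EC80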
Ga16 nonsel ag: calcium activation in Ga16-expressing cells, counter-screen for TAAR1 antagonist project, cell-based, fluorescence | agonist counterscreen | 2,400 tested, 18% active | shares compounds with TAAR1 antagonist | activation, % at 3 µM; in the data active = activation above about 12%
TAAR1 ag counter: TAAR1 activation by candidate antagonists – cell-based, fluorescence, counter-screen for TAAR1 antagonist project; shares compounds with TAAR1 antagonist; hTAAR1 cell line, agonist mode; activation, % at 3 µM; 2,400 tested, 2% active; AID 651955, 2012; in the data active = activation above about 37%;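 also: CHO cells stably expressing TAAR1 with calcium dye readout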
Each line names hits and unclear results; the compound was inactive in the other large screens (follow-up assays come after a bar, where shown). Rows were chosen to be rich in hits. Some 3.4% of all compounds tested hit in one or more screens of this group.

COc1ccc(F)cc1S(=O)(=O)NCc1cc(=O)n(C)c(=O)n1C	none (no result: TRPML3 ag, TRPN1 ag)
C=CCCC(=O)N1C[C@H]2CCN(C)[C@H]2C[C@H]1c1ccccc1Br	none (no result: TRPML3 ag, LANA-H2A inh, TRPN1 ag, GPR7 antagonist)
COC(=O)c1[nH]c2ccccc2c1NC(=O)CN1CCN(c2cccc(Cl)c2)CC1	TAAR1 antagonist 62 | nonsel antag count 30 | TAAR1 antag conf inactive | Ga16 nonsel ag inactive | TAAR1 ag counter inactive
CCc1nc2ccc(C(=O)Nc3cc(-c4ccccc4)ccc3OC)cn2c1N(C)Cc1ccc(OC)cc1	none (no result: TRPML3 ag, LANA-H2A inh, TRPN1 ag, GPR7 antagonist)
COc1ccc(C2=NOC(C(=O)N3CCN(c4ccccc4OC)CC3)C2)cc1 (centres undefined)	TAAR1 antagonist 51 | nonsel antag count inactive | TAAR1 antag conf inactive | Ga16 nonsel ag inactive | TAAR1 ag counter inactive
Cc1ccccc1OCC(=O)Nn1c(COc2ccccc2)nc2ccccc2c1=O	none
OC[C@@H]1CN(Cc2ccc(Cl)cc2)C[C@H](n2cnc3c(NC4CC4)ncnc32)O1	none (no result: TRPML3 ag, LANA-H2A inh, TRPN1 ag, GPR7 antagonist)
COC(=O)c1cc2c(c3c4cc(OC)ccc4n(C(=O)c4ccccc4)c13)C(=O)N(Cc1ccco1)C2	TAAR1 antagonist 65 (no result: TRPML3 ag, LANA-H2A inh, TRPN1 ag, GPR7 antagonist) | nonsel antag count 29 | TAAR1 antag conf 50 | Ga16 nonsel ag inactive | TAAR1 ag counter inactive
COC(=O)c1ccccc1-c1ccc(/C=N/Nc2nc(N3CCCC3)nc(N3CCCC3)n2)o1	TAAR1 antagonist 69 | nonsel antag count inactive | TAAR1 antag conf inactive | Ga16 nonsel ag inactive | TAAR1 ag counter inactive
Nc1[nH]c(C(=O)c2ccccc2)c(-c2ccc(F)cc2)c1C(=O)c1c[nH]c2ccccc12	none (no result: TRPML3 ag, LANA-H2A inh, TRPN1 ag, GPR7 antagonist)
COc1cc(/C=C2/SC(=S)N(CCC(=O)Nc3cccnc3)C2=O)cc(OC)c1OC	TAAR1 antagonist 59.5 (no result: TRPML3 ag, LANA-H2A inh, TRPN1 ag, GPR7 antagonist) | nonsel antag count 30.0 | TAAR1 antag conf 51.0 | Ga16 nonsel ag inactive | TAAR1 ag counter inactive
COc1ccc(S(=O)(=O)N(Cc2cccnc2)Cc2cc3ccccc3[nH]c2=O)cc1	TAAR1 antagonist 51 (no result: TRPML3 ag, TRPN1 ag) | nonsel antag count inactive | TAAR1 antag conf inactive | Ga16 nonsel ag inactive | TAAR1 ag counter inactive
COc1cccc(NC(=O)C2CC(=O)N(Cc3ccco3)C2)c1 (centres undefined)	none (no result: TRPML3 ag, TRPN1 ag, GPR7 antagonist)
Nc1ccc2c3c(ccc([N+](=O)[O-])c13)CC2	none (no result: TRPML3 ag, LANA-H2A inh, TRPN1 ag, GPR7 antagonist)
CCOC(=O)C1=C(COC(=O)/C=C/c2ccc(O)c(OC)c2)NC(=O)NC1C (centres undefined)	TAAR1 antagonist 62 (no result: TRPML3 ag, TRPN1 ag, GPR7 antagonist) | nonsel antag count 28 | TAAR1 antag conf 51 | Ga16 nonsel ag 13 | TAAR1 ag counter inactive
Cc1ccccc1CN1C(=O)[C@H]2Cc3c([nH]c4ccccc34)C(C)(C)N2C1=O	TAAR1 antagonist 62.5 (no result: TRPML3 ag, TRPN1 ag, GPR7 antagonist) | nonsel antag count 22.8 | TAAR1 antag conf inactive | Ga16 nonsel ag inactive | TAAR1 ag counter inactive

Source: PubChem BioAssay
